We go through 14 compounds from ChEMBL document CHEMBL1250524, “Novel imidazoline compounds as partial or full agonists of D2-like dopamine receptors inspired by I2-imidazoline binding sites ligand 2-BFI” (Bioorg Med Chem, 2010).

A short description of experiment [1]: Displacement of [3H]YM-09-151-2 from D2-like receptor in pig striatal membrane. The experiment is classed as cell membranes, Sus scrofa, Striatum. The method in brief: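 Pig striatal membranes (about 200 µg protein) in Tris–HCl pH 7.4 with protease inhibitors, incubated to equilibrium (60 min, 30 °C) with 0.3 nM [3H]YM-09-151-2 and at least six compound concentrations. Nonspecific binding defined with 2.5 mM dopamine. Filtration, scintillation counting. IC50 converted to Ki by Cheng–Prusoff; 3–5 experiments in triplicate. Radioligand Kd 0.40 nM.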
For orientation: Loss of bound radioactivity is the signal in a displacement assay; it reports binding, not function.

Experiment [2] can be described thus: Displacement of [3H]2BFI from I2 imidazoline binding site in rat brain membrane. The format is cell membranes. The method in brief: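 Rat whole-brain membranes (about 300 µg protein) incubated to equilibrium (30 min, room temperature) with 1 nM [3H]2-BFI and increasing compound concentrations in 50 mM Tris–HCl, 1 mM MgCl2, pH 7.4. Nonspecific binding defined with 10 µM BU224. Filtration, scintillation counting. At least six concentrations; IC50 converted to Ki by Cheng–Prusoff; 3–5 experiments in triplicate.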

The target in experiment [3] is T1, Adrenergic receptor alpha-2 (Rattus norvegicus, UniProt P22086+P19328+P22909).
T1 sequence (P22086 whole entry): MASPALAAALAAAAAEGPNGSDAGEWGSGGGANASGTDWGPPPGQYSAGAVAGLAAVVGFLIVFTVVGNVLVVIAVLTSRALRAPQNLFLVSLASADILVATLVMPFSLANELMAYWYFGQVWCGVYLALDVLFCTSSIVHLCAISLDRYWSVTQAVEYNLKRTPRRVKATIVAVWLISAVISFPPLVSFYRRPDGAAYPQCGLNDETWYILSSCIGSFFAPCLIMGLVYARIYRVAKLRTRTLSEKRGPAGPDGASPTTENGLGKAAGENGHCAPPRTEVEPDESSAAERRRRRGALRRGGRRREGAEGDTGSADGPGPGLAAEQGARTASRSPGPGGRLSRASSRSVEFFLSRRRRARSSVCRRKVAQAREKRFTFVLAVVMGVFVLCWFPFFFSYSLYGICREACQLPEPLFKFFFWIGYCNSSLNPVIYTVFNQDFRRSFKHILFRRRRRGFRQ
T1 sequence (P19328 whole entry): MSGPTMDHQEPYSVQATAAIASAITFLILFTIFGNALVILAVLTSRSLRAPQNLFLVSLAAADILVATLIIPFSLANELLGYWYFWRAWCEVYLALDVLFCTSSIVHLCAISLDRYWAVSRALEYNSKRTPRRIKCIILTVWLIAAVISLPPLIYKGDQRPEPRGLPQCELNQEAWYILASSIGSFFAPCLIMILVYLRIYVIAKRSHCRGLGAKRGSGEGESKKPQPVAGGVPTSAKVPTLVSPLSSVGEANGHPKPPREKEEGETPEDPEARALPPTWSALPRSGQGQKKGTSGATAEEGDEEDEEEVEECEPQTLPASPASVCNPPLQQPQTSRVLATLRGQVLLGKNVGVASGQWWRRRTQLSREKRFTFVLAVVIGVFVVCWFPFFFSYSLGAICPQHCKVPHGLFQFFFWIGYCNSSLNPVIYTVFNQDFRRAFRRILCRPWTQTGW
T1 sequence (P22909 whole entry): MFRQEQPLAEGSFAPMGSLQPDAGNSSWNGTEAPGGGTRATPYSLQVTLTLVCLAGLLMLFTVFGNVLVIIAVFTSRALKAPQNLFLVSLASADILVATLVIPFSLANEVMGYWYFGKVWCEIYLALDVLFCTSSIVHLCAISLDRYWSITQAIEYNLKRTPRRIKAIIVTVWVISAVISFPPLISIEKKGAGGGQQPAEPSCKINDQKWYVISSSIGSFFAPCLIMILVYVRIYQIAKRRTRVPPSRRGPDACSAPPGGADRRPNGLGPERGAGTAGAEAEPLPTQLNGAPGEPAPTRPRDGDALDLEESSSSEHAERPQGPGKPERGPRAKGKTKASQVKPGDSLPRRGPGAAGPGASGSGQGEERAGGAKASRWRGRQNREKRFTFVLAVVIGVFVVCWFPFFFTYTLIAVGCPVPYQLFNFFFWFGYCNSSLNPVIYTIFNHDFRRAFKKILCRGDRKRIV
Description: Displacement of [3H]RX821002 from alpha2 adrenergic receptor in rat brain membrane. The experiment is classed as cell membranes.

Experiment [4] is described as follows: Agonist activity at D2-like receptor in pig striatal membrane assessed as [35S]GTPgammaS binding. The experiment is classed as functional, cell membranes, Sus scrofa, Striatum. The method in brief: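 Porcine striatal membranes incubated 60 min at 30 °C in 50 mM Tris–HCl pH 7.4 with GDP, 5 mM MgCl2, 0.1 mM EDTA, 0.2 mM EGTA, 0.2 mM DTT, 150 mM NaCl, 0.2 nM [35S]GTPγS and six compound concentrations. Nonspecific binding defined with unlabeled GTPγS. Filtration, scintillation counting. EC50 by nonlinear regression, three independent experiments. Intrinsic activity set relative to dopamine %Emax = 1.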

Experiment [5] relates to Rattus norvegicus. Description: Anxiolytic-like activity in Wistar rat assessed as ambulatory activity at 0.0149 uM/kg, icv by open field test. The experiment is classed as functional. The method in brief:
(§1)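 Male Wistar rats (200–225 g, 8 per group) given ip zolazepam/tiletamine anaesthesia before a cannula was implanted in the right lateral ventricle. Compound given icv at 0.0149 µM/kg; controls received physiological solution. Open field with two photocell rows: lower-row breaks counted as ambulatory episodes, upper-row breaks as rearing. Read-out is the % of episodes in the central area, mean ± SE.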

For experiment [6], the system named is Rattus norvegicus. Description: Anxiolytic-like activity in Wistar rat assessed as rearing activity at 0.0149 uM/kg, icv by open field test. The format is functional. In short, it runs like this: as §1
Experiment [7] is described as follows: Displacement of [3H]SCH23390 from dopamine D1-like receptor pig striatal membrane.

One may read the Ki as the dissociation constant of the complex between target and ligand, obtained from inhibition or displacement. Regarding `Oc1ccc2oc(C3=NCCN3)cc2c1`, the Ki in experiment [1] is over 100 µM; in experiment [2], 0.0881 µM; in experiment [3], 2.95 µM.

The compound `CN1CCN=C1c1cc2cc(O)ccc2o1` showed a Ki in experiment [1] of over 100 µM.

As to `CCN1CCN=C1c1cc2cc(O)ccc2o1`, the figures for the Ki in experiment [1], in experiment [2] and in experiment [3] were over 100 µM, over 100 µM and 25.5 µM, respectively.

On to `CCCN1CCN=C1c1cc2cc(O)ccc2o1`, for which the values for the Ki in experiment [1], in experiment [2] and in experiment [3] were 15.8 µM, 0.7 µM and 3.64 µM, respectively.

Broadly, the EC50 is the concentration that produces a half-maximal response. With `Oc1ccc2cc(C3=NCCN3)oc2c1`, the Ki was determined as 14.5 µM in experiment [1], 0.076 µM in experiment [2] and 11 µM in experiment [3]. In experiment [4], the EC50 was determined as 5.7 µM.

With `CCCN1CCN=C1c1cc2ccc(O)cc2o1`, the Ki in experiment [1] was found to be 13.8 µM; in experiment [2], 2.1 µM; in experiment [3] it was 1.92 µM. For the same compound, the EC50 in experiment [4] is 13.3 µM.

On to `Oc1cc2cc(C3=NCCN3)oc2cc1O`, for which the Ki was over 100 µM in experiment [1], 5.69 µM in experiment [2] and 24.21 µM in experiment [3].

As to `CCCN1CCN=C1c1cc2cc(O)c(O)cc2o1`, the Ki is over 100 µM in experiment [1], 28 µM in experiment [2] and 10.16 µM in experiment [3].

For `Oc1ccc2oc(C3=NCCN3Cc3ccccc3)cc2c1`, the Ki in experiment [1] stood at 5 µM; in experiment [2], 1.1 µM; in experiment [3], 4.39 µM. Also, the EC50 in experiment [4] stood at 6.3 µM.

For the compound `Oc1ccc2cc(C3=NCCN3Cc3ccccc3)oc2c1`, the Ki in experiment [1] amounted to 5.66 µM; in experiment [2], 5.78 µM; in experiment [3], 2.08 µM. Also, the EC50 in experiment [4] came to 5.8 µM. Also, the figures for the Activity with Rattus norvegicus [5] and in the experiment with Rattus norvegicus [6] were 6.3% and 2%, respectively.

With `Oc1cc2cc(C3=NCCN3Cc3ccccc3)oc2cc1O`, the inhibitory constant (Ki) in experiment [1] was determined as 18.5 µM; in experiment [2], 10.4 µM; in experiment [3], 4.43 µM. In addition, in experiment [4], the EC50 was found to be 11.9 µM.

Regarding `c1ccc2oc(C3=NCCN3)cc2c1`, the Ki in experiment [1] came out at 47 µM; in experiment [2], 0.0034 µM. In experiment [4], the EC50 was 37.7 µM.

In general, Kd refers to the constant that tells how readily two partners part at equilibrium. In experiment [1], `NCCc1ccc(O)c(O)c1` [DOPAMINE] came in with a Ki of 3.9 µM. Further, the concentration for a half-maximal effect (EC50) in experiment [4] was determined as 4.8 µM. This compound registered an equilibrium dissociation constant (Kd) in experiment [7] of 0.00133 µM.

For `N[C@@H](Cc1ccc(O)c(O)c1)C(=O)O` [LEVODOPA], the Activity is reported as 5.7% with Rattus norvegicus [5] and 2% with Rattus norvegicus [6].
